The source of these data is ChEMBL document CHEMBL4130442, “Design, synthesis and structure-activity relationship studies of a focused library of pyrimidine moiety with anti-proliferative and anti-metastasis activities in triple negative breast cancer” (Eur J Med Chem, 2017).

Structures are written as SMILES. Calls of active or inactive are those of the source. The calls are words filed in the database; no cut-off is given here.

The test system of series [1] is MDA-MB-231. Nature of the series: Activation of ERK in human MDA-MB-231 cells assessed as ERK phosphorylation level at 2.5 to 10 uM incubated for 24 hrs by immunofluorescence assay. It counts as cell-based. The gist of the method: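 MDA-MB-231 cells (ATCC; DMEM, 10% FBS, 5% CO2) were treated, blocked in PBS with 1.5% goat serum, then given p-ERK antibody (1:200 in PBS with 1% BSA) overnight at 4 °C. TRITC-labelled secondary antibody followed for 1 h at room temperature. Nuclear fluorescence was read by microscopy.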

The target in series [2] is T1, Platelet-derived growth factor receptor beta (Homo sapiens, UniProt P09619). Description: Inhibition of PDGFRbeta in human MDA-MB-231 cells assessed as ULK Ser555 phosphorylation level at 2.5 uM incubated for 24 hrs in presence of control siRNA by Western blot relative to untreated control. It counts as cell-based. A digest of the protocol: (§1)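 Cells were transfected with control or PDGFR-β siRNA, then treated with 2.5 μM compound for 24 h. PDGFR-β-AKT-ULK1 pathway phospho-proteins were assessed by western blot: lysis in Hepes pH 7.4 / Triton buffer, 10-15% SDS-PAGE, PVDF, ECL detection, β-actin as loading control.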

For series [3], the system named is MDA-MB-231. Description: Effect on total mTOR protein level in human MDA-MB-231 cells at 2.5 uM incubated for 24 hrs by Western blot relative to untreated control. It is filed as ADME, cell-based. To be noted: mda-mb-231, 24 h. The gist of the method: (§2)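 MDA-MB-231 cells were exposed for 24 h. Adherent and floating cells were pooled and lysed for 1 h at 4 °C in 50 mM Hepes pH 7.4 with 1% Triton X-100, orthovanadate, NaF, EDTA, PMSF, aprotinin and leupeptin. After 12,000 rpm clearing, equal protein was run on 10-15% SDS-PAGE and blotted to PVDF. Detection used HRP-ECL, with β-actin as loading control and densitometric quantification.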
(A western blot detects proteins with antibodies after separation by electrophoresis.)

Series [4] concerns the target T1, Platelet-derived growth factor receptor beta. Description: Inhibition of PDGFRbeta in human MDA-MB-231 cells assessed as Akt Ser473 phosphorylation level at 2.5 uM incubated for 24 hrs in presence of control siRNA by Western blot relative to untreated control. It is filed as cell-based. A digest of the protocol: as §1
The target is the same in series [5]. Nature of the series: Inhibition of PDGFRbeta in human MDA-MB-231 cells assessed as mTOR Ser2448 phosphorylation level at 2.5 uM incubated for 24 hrs in absence of PDGFRbeta siRNA by Western blot relative to untreated control. It is filed as cell-based. A digest of the protocol: as §1
In series [6] the target is T2, Mitogen-activated protein kinase; ERK1/ERK2 (Homo sapiens) (UniProt P27361+P28482). Description: Inhibition of ERK1/2 in human MDA-MB-231 cells assessed as ERK1/2 Thr202/Tyr204 phosphorylation level at 10 uM incubated for 24 hrs in presence of PDGFRbeta siRNA by Western blot relative to untreated control. It is filed as cell-based.
For series [7], the system named is MDA-MB-231. Nature of the series: Effect on total Ras protein level in human MDA-MB-231 cells at 5 uM incubated for 24 hrs by Western blot relative to untreated control. As to conditions: mda-mb-231, 24 h.
Series [8] deals with T1, Platelet-derived growth factor receptor beta. Nature of the series: Inhibition of PDGFRbeta in human MDA-MB-231 cells assessed as PDGFRbeta Tyr740 phosphorylation level at 2.5 uM incubated for 24 hrs by Western blot relative to untreated control. It counts as cell-based. A digest of the protocol: (§3)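 Cells were treated 24 h at several concentrations. Pooled adherent and floating cells were lysed in Hepes 50 mM pH 7.4 / 1% Triton X-100 buffer with vanadate, NaF, EDTA, PMSF, aprotinin and leupeptin. Equal protein was run on 10-15% SDS-PAGE and blotted to PVDF. PDGFR-β-AKT-ULK1 pathway phospho-proteins were probed and detected by ECL, with β-actin as loading control.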

Series [9] has the same target. Nature of the series: Inhibition of PDGFRbeta (unknown origin) using ATP and enzyme substrate by kinase-glo Plus luminescence kinase assay. For orientation: Kinase-Glo reads ATP consumption through a luciferase reaction.
Series [10] shares this target. Nature of the series: Inhibition of PDGFRbeta in human MDA-MB-231 cells assessed as Akt Thr305 phosphorylation level at 5 uM incubated for 24 hrs by Western blot relative to untreated control. It is filed as cell-based. A digest of the protocol: as §3
The subject of series [11] is MDA-MB-231. Description: Effect on total c-Raf protein level in human MDA-MB-231 cells at 10 uM incubated for 24 hrs in presence of PDGFRbeta siRNA by Western blot relative to untreated control. It is filed as cell-based. To be noted: mda-mb-231, 24 h.
For series [12], the system named is MDA-MB-231. Nature of the series: Effect on total ULK1 protein level in human MDA-MB-231 cells at 5 uM incubated for 24 hrs by Western blot relative to untreated control. It counts as ADME, cell-based. To be noted: mda-mb-231, 24 h. The gist of the method:
as §2

In series [13] the test system is MDA-MB-231. Nature of the series: Induction of autophagy in human MDA-MB-231 cells assessed as change in LC3-2 protein level at 2.5 uM incubated for 24 hrs in absence of PDGFRbeta siRNA by Western blot method relative to untreated control. It is filed as functional. The gist of the method: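 Before treatment, MDA-MB-231 cells were transfected with control or PDGFR-β siRNA, then exposed to 2.5 μM compound for 24 h. Lysates of pooled adherent and floating cells were immunoblotted (10-15% SDS-PAGE, PVDF, ECL) for PDGFR-β-AKT-ULK1 autophagy signalling markers, with β-actin as loading control.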

The target in series [14] is T1, Platelet-derived growth factor receptor beta. Description: Inhibition of PDGFRbeta in human MDA-MB-231 cells assessed as C-Raf Ser259 phosphorylation level at 5 uM incubated for 24 hrs in presence of PDGFRbeta siRNA by Western blot relative to untreated control. It is filed as cell-based.
The target is the same in series [15]. Description: Inhibition of PDGFRbeta in human MDA-MB-231 cells assessed as ULK Ser555 phosphorylation level at 2.5 uM incubated for 24 hrs by Western blot relative to untreated control. It counts as cell-based. A digest of the protocol:
as §3

For series [16], the target named is T2, Mitogen-activated protein kinase; ERK1/ERK2 (Homo sapiens). Description: Inhibition of ERK1/2 in human MDA-MB-231 cells assessed as ERK1/2 Thr202/Tyr204 phosphorylation level at 2.5 uM incubated for 24 hrs in presence of PDGFRbeta siRNA by Western blot relative to untreated control. It is filed as cell-based.

T1 sequence (P09619 whole entry): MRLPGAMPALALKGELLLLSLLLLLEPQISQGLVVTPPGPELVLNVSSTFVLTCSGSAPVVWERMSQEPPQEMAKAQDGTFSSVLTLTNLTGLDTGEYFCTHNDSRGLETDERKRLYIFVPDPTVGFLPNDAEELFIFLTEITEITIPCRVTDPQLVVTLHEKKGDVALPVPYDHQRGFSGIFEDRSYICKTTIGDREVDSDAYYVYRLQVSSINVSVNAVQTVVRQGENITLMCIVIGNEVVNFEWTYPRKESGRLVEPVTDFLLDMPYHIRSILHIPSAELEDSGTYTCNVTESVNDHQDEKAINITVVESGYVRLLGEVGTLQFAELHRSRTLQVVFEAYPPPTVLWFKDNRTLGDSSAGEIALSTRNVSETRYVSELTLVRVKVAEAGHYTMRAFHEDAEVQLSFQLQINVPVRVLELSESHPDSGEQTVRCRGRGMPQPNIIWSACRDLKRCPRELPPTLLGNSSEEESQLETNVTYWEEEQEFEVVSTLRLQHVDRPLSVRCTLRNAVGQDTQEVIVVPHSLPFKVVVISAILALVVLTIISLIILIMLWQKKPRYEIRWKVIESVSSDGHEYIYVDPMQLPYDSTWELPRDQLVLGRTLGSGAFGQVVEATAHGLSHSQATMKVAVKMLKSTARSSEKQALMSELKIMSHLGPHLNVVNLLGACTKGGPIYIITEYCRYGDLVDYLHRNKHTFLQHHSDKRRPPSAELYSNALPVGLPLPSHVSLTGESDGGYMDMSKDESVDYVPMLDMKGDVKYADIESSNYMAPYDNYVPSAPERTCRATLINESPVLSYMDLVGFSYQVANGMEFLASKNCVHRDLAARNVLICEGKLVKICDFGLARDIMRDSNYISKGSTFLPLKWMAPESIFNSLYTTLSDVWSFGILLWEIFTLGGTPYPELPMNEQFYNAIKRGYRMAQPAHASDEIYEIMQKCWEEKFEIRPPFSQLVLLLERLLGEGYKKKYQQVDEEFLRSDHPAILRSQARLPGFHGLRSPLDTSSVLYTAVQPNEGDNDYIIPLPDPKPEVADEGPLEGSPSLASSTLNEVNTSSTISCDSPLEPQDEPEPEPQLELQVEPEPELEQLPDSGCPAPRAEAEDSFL
T2 sequence (P27361 whole entry, looked up): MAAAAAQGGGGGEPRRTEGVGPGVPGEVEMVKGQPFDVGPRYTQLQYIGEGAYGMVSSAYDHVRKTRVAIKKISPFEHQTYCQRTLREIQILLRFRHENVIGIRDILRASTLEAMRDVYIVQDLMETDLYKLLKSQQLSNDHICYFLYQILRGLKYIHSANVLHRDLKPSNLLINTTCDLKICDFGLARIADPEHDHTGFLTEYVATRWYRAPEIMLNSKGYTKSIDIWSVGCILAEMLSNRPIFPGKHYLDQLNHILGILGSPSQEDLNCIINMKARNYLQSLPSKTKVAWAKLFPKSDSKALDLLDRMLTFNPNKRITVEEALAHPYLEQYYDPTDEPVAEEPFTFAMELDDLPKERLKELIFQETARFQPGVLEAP
T2 sequence (P28482 whole entry, looked up): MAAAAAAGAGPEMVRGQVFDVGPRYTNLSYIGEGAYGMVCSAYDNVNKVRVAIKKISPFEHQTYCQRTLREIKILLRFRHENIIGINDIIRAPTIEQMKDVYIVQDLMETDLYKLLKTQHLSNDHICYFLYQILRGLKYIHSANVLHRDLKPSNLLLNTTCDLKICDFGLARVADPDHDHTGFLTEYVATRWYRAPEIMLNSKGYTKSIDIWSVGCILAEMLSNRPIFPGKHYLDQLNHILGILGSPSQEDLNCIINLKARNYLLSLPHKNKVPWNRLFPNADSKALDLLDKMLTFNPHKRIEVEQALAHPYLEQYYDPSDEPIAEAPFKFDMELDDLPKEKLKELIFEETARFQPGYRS

A word on the IC50: it is the point on the concentration scale where inhibition reaches its midpoint. `COc1cccc(Nc2cc(N3CCN(C(=O)Nc4ccc(C(F)(F)F)cc4)CC3)ncn2)c1`: in [1], the outcome was Active. The fold change (FC) in series [2] worked out at 3.21; in series [3], 0.37; in series [4] it was 0.88; in series [5] it was 0.21; in series [6], 2.38; in [7], 1.35. Further, the fold change (FC) in series [8] came out at 1.2; in [10], 0.75; in series [11], 1.23; in [12], 0.91; in [13] it was 2.87; in series [14] it was 1.06. Moreover, the results for the fold change (FC) in series [15] and in series [16] were 4.5 and 1.05, respectively. Besides, the IC50 in series [9] was 7.8 µM.
